# Compound activity from PubChem.
# A selection: hits, their analogues and other compounds. The true share with any hit is near 1.6%.
# VIM-2 inhibitor – VIM-2 metallo-beta-lactamase inhibitors, primary screen, biochemical, epi-absorbance readout, Pseudomonas aeruginosa enzyme | purified VIM-2, nitrocefin hydrolysis, epi-absorbance fluorescence | inhibition, % at 5.6 µM | actives 0.89% (n = 290,000) | AID 1527, 2009;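 active means inhibition above the mean of all tested compounds plus 3 SD, cutoff set per screening run, cut at about 7.5% in these data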;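 further: red hydrolysis product quenches plate fluorescence so inhibitors raise well fluorescence; 0% = enzyme with DMSO and 100% = DMSO without enzyme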
# IMP-1 inh-1 – IMP-1 metallo-beta-lactamase inhibitors, primary screen, biochemical, epi-absorbance readout, Pseudomonas aeruginosa enzyme; actives 0.45% (n = 290,000); AID 1556, 2009; inhibition, % at 5.6 µM; purified IMP-1, nitrocefin hydrolysis, epi-absorbance fluorescence;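 active means inhibition above the mean plus 3 SD of all compounds in the same screening run, cut at about 4.5% in these data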;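 further: 0% = IMP-1 with DMSO and 100% = DMSO wells lacking enzyme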
#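 System: purified IMP-1 / Input: IMP-1 dispensed at 0.2 nM / Medium: 50 mM HEPES pH 7.1, 50 µM ZnSO4, 0.05% Brij 35 / Timing: 15 min enzyme–compound preincubation, then 25 min nitrocefin reaction, 25 °C / Technique: plate fluorescence quenching by hydrolysis product, ex 480/em 530 nm / Repeats: singlicate testing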
# DNA FID counter – compounds displacing fluorescent DNA intercalator, primary screen, artefact control for HCV NS3 helicase inhibitor project, biochemical, FID fluorescence | actives 0.17% (n = 290,000) | AID 1845, 2009 | DNA fluorescent intercalator displacement | inhibition, % at 7.9 µM; in the data active means inhibition above about 37%;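 further: 0% = vehicle and 100% = reference compound; higher means more ethidium bromide displaced from hairpin DNA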
# HCV core dimer – inhibitors of HCV core protein dimerization, primary screen, biochemical, TR-FRET, high-throughput. inhibition, % at 5 µM. actives 0.33% (n = 300,000). TR-FRET GST/Flag-core106 dimerization, 1536-well;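 active means inhibition above the mean of all tested compounds plus 3 SD, set per screening campaign, cut at about 45% in these data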
#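 Assay system: tagged HCV core106 pair (GST and Flag); medium: KF-containing HEPES buffer, pH 7.45, DTT, CHAPS, BSA; also added: Eu donor and XL665 acceptor anti-tag antibodies; dosing: 5 µM single dose; timing: compound-protein-antibody incubation 4 h at 22.5 °C; signal: TR-FRET 671 and 617 nm emission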
# IMP-1 inh-2 – IMP-1 metallo-beta-lactamase inhibitors, confirmation, selectivity assay for selective VIM-2 inhibitor project, biochemical, epi-absorbance readout, triplicate; shares compounds with VIM-2 inhibitor; purified IMP-1, nitrocefin hydrolysis, epi-absorbance fluorescence; inhibition, % at 5.6 µM; 1,300 tested, under 10 active; call rule not given here;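 further: 0% = enzyme with vehicle and 100% = vehicle without enzyme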
# VIM-2 FRET inh – VIM-2 inhibitors in FRET format, confirmation, artefact control for selective VIM-2 inhibitor project, biochemical, epi-absorbance artifact exclusion; shares compounds with VIM-2 inhibitor; purified VIM-2, CCF2 FRET substrate hydrolysis; inhibition, % at 5.6 µM; actives 23% (n = 1,300); AID 1857, 2009;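 active means inhibition above the mean of all tested compounds plus 3 SD, cut at about 19% in these data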;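 further: 0% = VIM-2 plus DMSO and 100% = no enzyme wells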
# TEM-1 counter – TEM-1 serine beta-lactamase inhibitors, counter-screen for VIM-2 inhibitor project, biochemical, epi-absorbance, HTS. shares compounds with VIM-2 inhibitor. actives 3% (n = 1,300). Purified TEM-1, nitrocefin hydrolysis, epi-absorbance fluorescence. inhibition, % at 5.6 µM;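 active means inhibition above that campaign's mean inhibition plus 3 SD, cut at about 0.46% in these data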;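 further: 0% = TEM-1 with DMSO and 100% = TEM-1 with 100 µM potassium clavulanate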
# Target sequence (P62593 whole entry, looked up): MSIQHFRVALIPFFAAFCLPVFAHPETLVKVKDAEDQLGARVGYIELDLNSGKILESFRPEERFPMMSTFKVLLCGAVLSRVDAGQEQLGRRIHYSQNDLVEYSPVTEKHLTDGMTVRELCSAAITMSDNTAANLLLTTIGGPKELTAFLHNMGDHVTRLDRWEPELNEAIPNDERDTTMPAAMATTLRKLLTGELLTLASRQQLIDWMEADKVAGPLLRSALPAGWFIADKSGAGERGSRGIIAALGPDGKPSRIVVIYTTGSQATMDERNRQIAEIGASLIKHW
# VIM-2 confirm 2 – VIM-2 metallo-beta-lactamase inhibitors, confirmation, biochemical, epi-absorbance, hits shared with IMP-1 screen; shares compounds with VIM-2 inhibitor; purified VIM-2, nitrocefin hydrolysis; inhibition, % at 5.6 µM; actives 96% (n = 1,300); AID 2187, 2009;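 active means inhibition of the VIM-2 beta-lactamase enzyme above about 11% from the earlier first-round screen, limit read from the data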;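 further: 0% = VIM-2 with DMSO and 100% = buffer wells without enzyme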
# Numbers without * were called inactive; . = no result shown.
SMILES,VIM-2 inhibitor,IMP-1 inh-1,DNA FID counter,HCV core dimer,IMP-1 inh-2,VIM-2 FRET inh,TEM-1 counter,VIM-2 confirm 2
CSCCC(NC(N)=O)C(=O)Nc1ccc(F)c(Cl)c1 (configuration not stated),-1.1,-1.3,-1.2,3.0,.,.,.,.
COc1ccc(OC)c(C2C(C(=O)c3ccco3)=C(O)C(=O)N2Cc2cccnc2)c1 (configuration not stated),61.1*,-1.5,-22.0,1.3,-2.4,78.2*,-5.0,67.9*
O=S(=O)(NCCN1CCOCC1)c1ccc(Oc2ccccc2Cl)cc1,-0.2,-2.7,-6.0,-0.7,.,.,.,.
Cn1c(-c2sccc2OCc2ccc(Cl)cc2Cl)n[nH]c1=S,33.6*,-3.5,-24.7,10.2,-2.7,61.8*,-8.2,42.9*
CN(C)CCCn1c(SCc2c(Cl)cccc2Cl)nnc1-c1ccncc1,-0.5,-1.9,3.8,8.0,.,.,.,.
Cc1nnc2c3ccccc3c(-c3cccs3)nn12,28.4*,-2.3,-8.1,6.4,-3.4,1.0,-5.2,39.7*
Oc1ccc2ccccc2c1-c1sc(Nc2ccccc2)n[n+]1-c1ccc(F)cc1,16.9*,0.5,-4.3,-22.5,4.9*,-3.7,1.3*,8.2*
COc1ccccc1NC(=O)COc1ccc(-c2nn(C)c(=O)c3ccccc23)cc1,6.4,-0.9,-34.3,7.5,.,.,.,.
Cc1ccc2c(c1)c(N=NC(N)=O)c(O)n2C,12.6*,0.7,2.1,-5.2,-3.5,-3.4,-4.4,18.6*
Cn1cc(-c2ccccc2C(N)=O)c(=O)c2cc(Cl)ccc21,-3.6,-4.8,10.8,-2.5,.,.,.,.
O=C(O)c1cccc(CN2C(=O)c3ccccc3C2=O)c1,-0.4,-3.0,-9.1,-6.0,.,.,.,.
COCCNC(=O)C(c1ccc(F)cc1)N(C(=O)CCC(=O)Nc1ccccn1)C1CCCCC1 (configuration not stated),-1.0,-1.1,-44.8,-11.6,.,.,.,.
O=C(CNc1ccc2ccccc2c1)N/N=C/c1cc2ccccc2nc1Cl,22.0*,1.2,-2.1,18.3,-4.5,2.5,-8.8,34.2*
CC(Oc1ccc2c(c1)oc(=O)c1ccccc12)C(=O)NCCN1CCOCC1 (configuration not stated),13.8*,2.7,12.7,3.4,-2.8,-1.3,-7.1,23.4*
CCOc1ccc(-c2cc(C(=O)NCCCn3ccnc3)c3ccccc3n2)cc1,-2.8,-4.3,7.0,2.1,.,.,.,.
Cc1ccc(COc2ccsc2-c2n[nH]c(=S)n2C)cc1,34.1*,-2.8,-19.7,-5.2,-3.0,61.5*,-7.4,40.6*
CN1CCCC1CCNc1ccc2oc3ccccc3c(=O)c2c1 (configuration not stated),15.7*,1.9,23.2,-3.3,-1.8,-2.2,-4.8,17.5*
Cc1ccc(S(=O)(=O)Nc2cc(C(=O)NCCN(C)C)ccc2N2CCCC2)cc1,-0.2,0.9,30.0,-8.7,.,.,.,.
CC/C(=N\NC(=O)c1cccnc1)c1ccc2c(c1)OCCO2,45.7*,-4.0,-3.6,-5.9,-3.9,-2.5,-4.8,1.2
COc1ccccc1OCC(=O)Nc1cccc(-c2nnc(-c3ccco3)o2)c1,-2.5,-2.0,-32.6,3.5,.,.,.,.
COc1ccc(OC)c(C2/C(=C(/O)c3ccc(C)cc3)C(=O)C(=O)N2Cc2ccco2)c1 (configuration not stated),21.2*,-2.3,-27.4,3.5,-2.7,55.5*,-5.5,45.1*
Cc1cc(=O)oc2c3c(cc(OCC(=O)NCCCn4ccnc4)c12)OC(C)(C)CC3,14.5*,0.5,7.8,-0.5,-1.7,-7.3,-1.2,21.8*
OC(CON=C1c2ccccc2-c2ccccc21)CN1CCNCC1 (configuration not stated),30.1*,-0.6,19.7,-4.7,-3.2,-3.5,-6.5,45.2*
O=C(COc1ccc2c(c1)oc(=O)c1ccccc12)NCCCN1CCOCC1,20.0*,-1.8,13.7,6.7,-2.5,3.5,-7.5,33.2*
CCn1c(SCC(=O)OC)nc2cc(S(=O)(=O)N3CCOCC3)ccc21,.,.,.,-2.8,.,.,.,.
SMILES,VIM-2 inhibitor,IMP-1 inh-1,DNA FID counter,HCV core dimer,IMP-1 inh-2,VIM-2 FRET inh,TEM-1 counter,VIM-2 confirm 2
CCn1cc(C(=O)NCCCN(C)C)c(=O)c2cc(F)c(N3CCN(C)CC3)cc21,21.4*,-6.9,68.4*,-2.5,-3.0,4.4,-5.2,36.4*
COc1ccc(/C(O)=C2\C(=O)C(=O)N(Cc3ccco3)C2c2cc(OC)ccc2OC)cc1 (configuration not stated),12.3*,-2.8,-41.7,4.9,-4.0,35.0*,-6.3,25.9*
CC(Oc1cc2oc(=O)c3c(c2cc1Cl)CCCC3)C(=O)NCCN1CCOCC1 (configuration not stated),12.9*,0.7,1.3,-3.8,-3.6,-2.6,-5.2,15.4*
COC(=O)c1c(NC(=O)c2ccco2)sc2c1CCN(C(C)=O)C2,20.7*,-1.3,-29.0,4.7,-2.7,-4.5,-5.7,30.1*
Cc1sc(NC(=O)Cc2ccc3c(c2)OCO3)nc1-c1ccc2c(c1)CCN2C(=O)c1ccc(F)cc1,0.1,0.7,-2.4,20.8,.,.,.,.
O=C(NNC(=S)NC(=O)c1ccccc1)c1ccc([N+](=O)[O-])cc1,-3.9,-7.5,-8.8,-9.2,.,.,.,.
COc1ccccc1/C=C/c1nc(S(=O)(=O)c2ccccc2)c(NCCN(C)C)o1,1.2,1.0,17.8,-1.9,.,.,.,.
COc1ccc(-c2ccc(CNCc3ccccn3)o2)cc1Cl,55.5*,-1.2,3.7,3.2,-2.3,-2.3,-7.1,67.3*
COc1ccccc1N1CC(O)=C(c2nc3ccccc3c(=O)[nH]2)C1=N,14.7*,-3.1,-19.0,3.9,-3.7,-5.8,-9.1,23.3*
O=c1[nH]c2c(oc3ccccc32)c(=O)n1Cc1ccccc1,-3.1,-1.2,-0.6,.,.,.,.,.
Cc1ccc(-c2nnc3c4ccccc4c(C)nn23)cc1S(=O)(=O)N1CCN(CCO)CC1,25.2*,-2.4,-3.6,8.8,-1.8,13.6,-9.8,48.1*
O=C(NCCNc1ccc([N+](=O)[O-])cc1C(F)(F)F)c1cccc(F)c1,-5.2,-4.2,12.0,2.8,.,.,.,.
